Laboratory results taken from the M2OR odorant receptor database.
Where a chain is given by its changes, count along the chain named.

What was measured:
Details in all cases: stereoisomer not certain
OR2B3 (Homo sapiens) = molecular target: T1, OR2B3 (Homo sapiens) (UniProt O76000)
T1 sequence (whole entry): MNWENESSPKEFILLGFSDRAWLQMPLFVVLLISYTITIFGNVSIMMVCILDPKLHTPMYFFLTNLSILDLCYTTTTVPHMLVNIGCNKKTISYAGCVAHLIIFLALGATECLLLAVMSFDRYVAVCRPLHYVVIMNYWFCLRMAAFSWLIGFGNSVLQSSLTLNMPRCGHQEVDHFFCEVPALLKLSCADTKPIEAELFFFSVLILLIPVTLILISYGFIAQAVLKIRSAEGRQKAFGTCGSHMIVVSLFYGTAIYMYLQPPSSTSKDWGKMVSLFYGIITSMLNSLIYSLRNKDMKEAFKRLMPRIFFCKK
Summary of the method: (§1)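 Whether a receptor–molecule pair is responsive (active) rests on the original authors' judgment that its measured signal was statistically different from baseline. Pairs without that judgment are non-responsive (inactive). Sources used varied assay methods, commonly transient luciferase assays in mammalian cell lines.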

OR2AE1 (Homo sapiens) = molecular target: T2, OR2AE1 (Homo sapiens) (UniProt Q8NHA4)
T2 sequence (whole entry): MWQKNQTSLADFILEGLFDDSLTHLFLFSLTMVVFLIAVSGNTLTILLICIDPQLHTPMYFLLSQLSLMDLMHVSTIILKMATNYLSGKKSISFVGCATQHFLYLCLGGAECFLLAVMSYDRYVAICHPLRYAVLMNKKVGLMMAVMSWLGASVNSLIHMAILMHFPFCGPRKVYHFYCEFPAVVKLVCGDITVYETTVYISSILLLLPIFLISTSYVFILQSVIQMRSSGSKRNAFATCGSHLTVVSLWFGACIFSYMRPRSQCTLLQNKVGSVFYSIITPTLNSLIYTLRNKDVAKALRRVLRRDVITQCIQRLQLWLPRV
Summary of the method: as §1

OR2AG1 (Homo sapiens) = molecular target: T3, OR2AG1 (Homo sapiens) (UniProt Q9H205)
T3 sequence (whole entry): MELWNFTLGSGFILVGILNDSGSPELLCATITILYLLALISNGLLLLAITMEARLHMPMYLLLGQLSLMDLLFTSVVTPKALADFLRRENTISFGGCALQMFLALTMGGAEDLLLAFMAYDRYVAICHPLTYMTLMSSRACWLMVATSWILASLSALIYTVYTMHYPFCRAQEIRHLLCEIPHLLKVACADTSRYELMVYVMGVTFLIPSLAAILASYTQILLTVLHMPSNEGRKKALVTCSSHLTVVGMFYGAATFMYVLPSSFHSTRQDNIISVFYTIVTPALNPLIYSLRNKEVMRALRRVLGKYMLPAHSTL
Summary of the method: as §1

OR2AG2 (Homo sapiens) = molecular target: T4, OR2AG2 (Homo sapiens) (UniProt A6NM03)
T4 sequence (whole entry): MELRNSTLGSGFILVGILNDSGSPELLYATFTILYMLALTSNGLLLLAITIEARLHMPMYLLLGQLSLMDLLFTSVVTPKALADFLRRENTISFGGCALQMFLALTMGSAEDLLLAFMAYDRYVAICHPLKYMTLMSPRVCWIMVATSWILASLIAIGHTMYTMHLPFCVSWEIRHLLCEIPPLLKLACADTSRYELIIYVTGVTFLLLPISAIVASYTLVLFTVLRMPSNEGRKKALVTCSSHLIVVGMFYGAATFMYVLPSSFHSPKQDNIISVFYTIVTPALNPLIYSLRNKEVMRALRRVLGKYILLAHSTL
Summary of the method: as §1

OR2AJ1 (Homo sapiens) = molecular target: T5, OR2AJ1 (Homo sapiens) (UniProt Q8NGZ0)
T5 sequence (whole entry): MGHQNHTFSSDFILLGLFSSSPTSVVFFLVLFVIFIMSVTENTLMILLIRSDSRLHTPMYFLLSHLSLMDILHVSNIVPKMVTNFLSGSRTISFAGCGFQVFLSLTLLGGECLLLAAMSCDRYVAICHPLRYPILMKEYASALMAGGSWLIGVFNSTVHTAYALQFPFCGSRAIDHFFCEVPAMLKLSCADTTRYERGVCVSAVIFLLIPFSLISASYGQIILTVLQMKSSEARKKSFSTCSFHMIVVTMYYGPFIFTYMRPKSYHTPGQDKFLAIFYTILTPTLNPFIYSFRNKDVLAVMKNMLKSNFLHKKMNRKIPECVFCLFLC
Summary of the method: as §1

OR2AK2 (Homo sapiens) = molecular target: T6, OR2AK2 (Homo sapiens) (UniProt Q8NG84)
T6 sequence (whole entry): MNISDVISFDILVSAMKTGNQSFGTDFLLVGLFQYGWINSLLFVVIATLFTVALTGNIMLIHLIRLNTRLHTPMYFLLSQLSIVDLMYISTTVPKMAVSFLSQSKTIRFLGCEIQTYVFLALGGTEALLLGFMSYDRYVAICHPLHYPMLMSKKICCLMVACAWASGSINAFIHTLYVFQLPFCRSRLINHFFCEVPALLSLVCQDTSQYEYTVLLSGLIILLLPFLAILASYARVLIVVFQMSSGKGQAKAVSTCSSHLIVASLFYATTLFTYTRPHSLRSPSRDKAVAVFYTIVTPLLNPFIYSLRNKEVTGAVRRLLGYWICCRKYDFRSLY
Summary of the method: as §1

OR2AP1 (Homo sapiens) = molecular target: T7, OR2AP1 (Homo sapiens) (UniProt Q8NGE2)
T7 sequence (whole entry): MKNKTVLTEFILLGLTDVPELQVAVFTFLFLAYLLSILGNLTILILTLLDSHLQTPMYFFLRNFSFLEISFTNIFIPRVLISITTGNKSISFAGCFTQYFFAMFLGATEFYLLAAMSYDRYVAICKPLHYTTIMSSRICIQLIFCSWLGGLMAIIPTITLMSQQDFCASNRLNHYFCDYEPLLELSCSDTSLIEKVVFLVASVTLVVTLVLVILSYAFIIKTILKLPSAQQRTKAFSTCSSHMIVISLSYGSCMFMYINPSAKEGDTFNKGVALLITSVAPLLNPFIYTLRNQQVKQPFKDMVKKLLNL
Summary of the method: as §1

OR2AT4 (Homo sapiens) = molecular target: T8, OR2AT4 (Homo sapiens) (UniProt A6NND4)
T8 sequence (whole entry): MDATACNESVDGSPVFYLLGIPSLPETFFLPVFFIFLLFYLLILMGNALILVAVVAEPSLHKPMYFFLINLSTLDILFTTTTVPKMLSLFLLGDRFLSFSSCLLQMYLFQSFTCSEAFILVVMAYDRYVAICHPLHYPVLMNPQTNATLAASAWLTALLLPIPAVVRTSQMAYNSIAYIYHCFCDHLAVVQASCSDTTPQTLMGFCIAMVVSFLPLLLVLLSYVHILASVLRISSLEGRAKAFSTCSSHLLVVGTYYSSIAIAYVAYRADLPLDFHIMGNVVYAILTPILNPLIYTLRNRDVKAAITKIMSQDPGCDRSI
Summary of the method: as §1

OR2B11 (Homo sapiens) = molecular target: T9, OR2B11 (Homo sapiens) (UniProt Q5JQS5)
T9 sequence (whole entry): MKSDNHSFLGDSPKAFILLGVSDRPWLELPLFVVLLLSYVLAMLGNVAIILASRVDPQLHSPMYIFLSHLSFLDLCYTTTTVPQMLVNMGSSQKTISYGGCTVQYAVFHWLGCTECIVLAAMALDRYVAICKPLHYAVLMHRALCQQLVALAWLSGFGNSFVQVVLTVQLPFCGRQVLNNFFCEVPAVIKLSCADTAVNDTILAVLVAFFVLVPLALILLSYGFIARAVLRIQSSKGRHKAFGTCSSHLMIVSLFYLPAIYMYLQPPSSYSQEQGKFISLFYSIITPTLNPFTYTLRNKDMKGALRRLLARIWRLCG
Summary of the method: as §1

OR2B2 (Homo sapiens) = molecular target: T10, OR2B2 (Homo sapiens) (UniProt Q9GZK3)
T10 sequence (whole entry): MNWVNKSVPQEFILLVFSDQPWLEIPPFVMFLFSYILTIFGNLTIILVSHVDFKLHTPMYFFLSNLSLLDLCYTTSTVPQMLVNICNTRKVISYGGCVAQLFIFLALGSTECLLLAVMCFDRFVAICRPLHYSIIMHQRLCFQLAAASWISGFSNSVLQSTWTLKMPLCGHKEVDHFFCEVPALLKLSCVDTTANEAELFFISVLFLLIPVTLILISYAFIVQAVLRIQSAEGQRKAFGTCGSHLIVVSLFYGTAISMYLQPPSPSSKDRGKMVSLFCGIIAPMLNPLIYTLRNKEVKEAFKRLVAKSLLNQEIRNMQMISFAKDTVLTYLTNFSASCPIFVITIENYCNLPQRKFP
Summary of the method: as §1

OR2B6 (Homo sapiens) = molecular target: T11, OR2B6 (Homo sapiens) (UniProt P58173)
T11 sequence (whole entry): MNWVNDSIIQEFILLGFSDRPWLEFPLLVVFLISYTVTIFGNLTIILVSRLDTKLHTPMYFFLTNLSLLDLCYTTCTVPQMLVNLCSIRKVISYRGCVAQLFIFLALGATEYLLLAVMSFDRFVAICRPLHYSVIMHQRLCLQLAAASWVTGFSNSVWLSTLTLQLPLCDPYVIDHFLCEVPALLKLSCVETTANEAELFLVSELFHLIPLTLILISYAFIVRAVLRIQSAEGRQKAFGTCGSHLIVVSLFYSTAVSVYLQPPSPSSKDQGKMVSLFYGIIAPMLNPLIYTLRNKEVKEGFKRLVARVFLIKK
Summary of the method: as §1

OR2C1 (Homo sapiens) = molecular target: T12, OR2C1 (Homo sapiens) (UniProt O95371)
T12 sequence (whole entry): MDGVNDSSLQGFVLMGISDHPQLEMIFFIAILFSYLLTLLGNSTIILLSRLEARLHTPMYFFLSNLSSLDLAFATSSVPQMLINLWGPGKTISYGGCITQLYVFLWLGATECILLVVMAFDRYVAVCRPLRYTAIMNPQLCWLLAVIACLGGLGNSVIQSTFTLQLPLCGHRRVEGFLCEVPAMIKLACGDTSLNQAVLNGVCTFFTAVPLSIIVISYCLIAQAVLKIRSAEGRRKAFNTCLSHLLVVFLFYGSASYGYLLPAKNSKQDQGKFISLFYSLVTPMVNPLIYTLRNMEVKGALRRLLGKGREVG
Summary of the method: as §1

OR2A7 = system: T13, OR2A7
T13 sequence (whole entry): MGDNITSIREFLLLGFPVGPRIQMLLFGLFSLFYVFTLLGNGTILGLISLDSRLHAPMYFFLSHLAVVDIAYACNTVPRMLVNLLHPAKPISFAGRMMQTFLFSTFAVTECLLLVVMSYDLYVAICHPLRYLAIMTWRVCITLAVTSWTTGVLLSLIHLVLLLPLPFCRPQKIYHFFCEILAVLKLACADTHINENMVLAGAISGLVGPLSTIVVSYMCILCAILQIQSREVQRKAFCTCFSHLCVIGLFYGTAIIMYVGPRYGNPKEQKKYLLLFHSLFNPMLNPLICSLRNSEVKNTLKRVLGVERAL
Summary of the method: as §1

OR2BB [1] = system: T14, OR2BB
T14 sequence (whole entry): T9 sequence (whole entry) with V198M, G223D
Summary of the method: as §1

OR2BB [2] = system: T15, OR2BB; remark: listed apart in the source
T15 sequence (whole entry): T9 sequence (whole entry) with V198M
Summary of the method: as §1

OR2C1 = system: T16, OR2C1
T16 sequence (whole entry): T12 sequence (whole entry) with C149W
Summary of the method: as §1

OR2BB [3] = system: T17, OR2BB; remark: listed apart in the source
T17 sequence (whole entry): T9 sequence (whole entry) with V198M, T293I, D300G
Summary of the method: as §1

OR2BB [4] = system: OR2BB; remark: listed apart in the source
Summary of the method: as §1
Target sequence in this assay (as listed by the source): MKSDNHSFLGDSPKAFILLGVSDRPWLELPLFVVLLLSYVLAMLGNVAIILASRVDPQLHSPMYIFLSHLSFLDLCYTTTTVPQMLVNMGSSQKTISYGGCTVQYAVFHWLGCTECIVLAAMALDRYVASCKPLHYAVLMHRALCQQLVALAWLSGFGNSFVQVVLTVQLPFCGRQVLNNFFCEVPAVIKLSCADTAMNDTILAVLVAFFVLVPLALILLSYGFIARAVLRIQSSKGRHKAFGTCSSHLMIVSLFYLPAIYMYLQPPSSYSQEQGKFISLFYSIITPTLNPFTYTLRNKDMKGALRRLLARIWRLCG

Measured: odorant receptor agonist call;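 also: active if original authors judged signal statistically different from baseline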

CCC=C(C)C(O)CCCCC (stereo unspecified)
inactive: OR2B3 (Homo sapiens)

CCCCCC1COCCC1OC(C)=O (stereo unspecified)
inactive: OR2B3 (Homo sapiens)

CCCCCC(S)C(C)CO (stereo unspecified)
active: OR2AK2 (Homo sapiens) | OR2B2 (Homo sapiens)
not listed: OR2A7 | OR2BB [1] | OR2BB [2] | OR2C1 | OR2BB [3] | OR2BB [4]
inactive: all other assays above

CCC1OC(=O)C(O)=C1C (stereo unspecified)
not listed: OR2AJ1 (Homo sapiens) | OR2BB [3] | OR2BB [4]
inactive: all other assays above

CCC(S)C(C)CO (stereo unspecified)
not listed: OR2A7 | OR2BB [1] | OR2BB [2] | OR2C1 | OR2BB [3] | OR2BB [4]
inactive: all other assays above

CCCCCC(=O)C(C)C(C)=O (stereo unspecified)
not listed: OR2A7 | OR2BB [1] | OR2BB [2] | OR2C1 | OR2BB [3] | OR2BB [4]
inactive: all other assays above

CC(C)C1OC(C)(C)OCC1(C)C (stereo unspecified)
inactive: OR2AG1 (Homo sapiens)

CCCCCCC=CCCC=O
not listed: OR2BB [3] | OR2BB [4]
inactive: all other assays above

C1CCC(SSC2CCCCC2)CC1
active: OR2B11 (Homo sapiens)

CCCC(S)CCOC(C)=O (stereo unspecified)
not listed: OR2AJ1 (Homo sapiens) | OR2BB [3] | OR2BB [4]
inactive: all other assays above

c1ccc2ncccc2c1
inactive: OR2BB [1] | OR2BB [4]
active: OR2B11 (Homo sapiens) | OR2BB [3] | OR2BB [2]
